{"source": "PubChem BioAssay AID1885", "about": "(Broad Institute, 2009)", "note": "The whole screen tested about 300,000 compounds, of which about 4,400 (1.5%) were called active. Shown is part of a subset that was picked to be rich in actives. Unmarked numbers belong to inactive results.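 The calls were made as follows: active = mean inhibition across valid replicates above about 55% (limit read from the data); inconclusive = mean below that limit but half or more replicates reach it; inactive = mean below it, under half of replicates reach it.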", "data": [{"test": "Trypanosoma cruzi replication blockers in host cells – luminescence, NIH3T3 host cells, primary screen (AID 1885);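 also: signal also drops with host cell toxicity which is not excluded here; 0% = plate median of DMSO wells and 100% = zero luminescence signal; higher percent means less beta-gal luminescence so fewer parasites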", "details": "T. cruzi beta-gal in NIH3T3, luminescence, 90 h; hits give high values; concentration not given here", "in_short": "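Read-out: Parasite load inhibition, % | Test system: Mouse NIH/3T3 fibroblasts infected with β-gal-expressing T. cruzi Tulahuen C4 | Amount: 5,000 cells/well | Medium: DMEM, 2% fetal bovine serum | Signal: GalScreen β-gal luminescence, detergent lysis, 60 min | Timing: 3 h attach, ≥90 h co-culture | Also added: Tulahuen C4 trypomastigotes, 5000/well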", "values": [{"compound": "Cc1cc(C)c(NC(=O)C[N+](C)(C)CC(O)COc2cccc3ccccc23)c(C)c1", "note": "(stereo unspecified)", "inhibition": "39.6%"}, {"compound": "CCN1C(=O)[C@@H]2[C@@H](c3ccc(-c4ccc(OC)cc4)c(OC)c3)N3CCC[C@@]3(C(=O)OC)[C@@H]2C1=O", "inhibition": "-10.1%"}, {"compound": "CC(=O)c1sc(NC(=O)CCCOc2ccccc2C)nc1C", "inhibition": "-0.939%"}, {"compound": "CC(=O)c1sc(N/N=C/c2ccc(C(C)C)cc2)nc1C", "inhibition": "65.4% (active)"}, {"compound": "Cc1ccc(C)c(NC(=S)NNC(=O)c2csc(C)c2)c1", "inhibition": "6.88%"}, {"compound": "CCC(=O)/C(=C(/O)c1ccccc1)c1nc2ccccc2[nH]1", "inhibition": "3.53%"}, {"compound": "COc1ccc(C(=O)NCC(=O)N/N=C/c2ccc([N+](=O)[O-])o2)cc1OC", "inhibition": "-11%"}, {"compound": "N=c1c2c(-c3ccccc3)c(-c3ccccc3)n(Cc3ccccc3)c2ncn1CCCO", "inhibition": "70.5% (active)"}, {"compound": "Cc1cc(C(=O)NC2CCN(Cc3ccccc3)CC2)n[nH]1", "inhibition": "14.6%"}, {"compound": "Cc1c(Cl)c([N+](=O)[O-])nn1CCCC(=O)NC(C)c1ccccc1", "note": "(stereo unspecified)", "inhibition": "6.9%"}, {"compound": "CCN(CC(=O)Nc1c(F)cccc1F)C(=O)c1ccc(-c2ccccc2)cc1", "inhibition": "-22.3%"}, {"compound": "CC(Sc1nnc(-c2ccccc2F)n1C1CC1)C(N)=O", "note": "(stereo unspecified)", "inhibition": "-10.8%"}, {"compound": "Cc1ccc(N(CCC(=O)O)S(=O)(=O)c2cccc(C(F)(F)F)c2)cc1", "inhibition": "-18.4%"}, {"compound": "Brc1ccc(OCCn2ccnc2)cc1", "inhibition": "68.5% (active)"}, {"compound": "Fc1ccc2c(c1)C(c1cccnc1)=NNC(c1cccs1)=N2", "inhibition": "-7.53%"}, {"compound": "Cc1csc(=O)n1CC(=O)OCC(=O)N(CC(C)C)c1c(N)n(Cc2ccccc2)c(=O)[nH]c1=O", "inhibition": "-7.8%"}, {"compound": "Cc1ccccc1-n1c(SCC(=O)NCc2cccs2)nnc1-c1ccncc1", "inhibition": "9.95%"}, {"compound": "COC(=O)C(C)Sc1ccc2nnc(-c3cccc(F)c3)n2n1", "note": "(stereo unspecified)", "inhibition": "19%"}, {"compound": "C=CCOc1cccc(C2C(C(=O)c3ccc(C)o3)=C(O)C(=O)N2c2nnc(C)s2)c1", "note": "(stereo unspecified)", "inhibition": "5.31%"}, {"compound": "Cc1cc(NC(=O)c2ccc(F)cc2)ccc1NC(=O)c1ccco1", "inhibition": "14%"}, {"compound": "CCCNC(=O)c1c(Cl)cnn1-c1ccc(C)cc1", "inhibition": "-28%"}, {"compound": "Cc1nonc1NC(=O)c1oc2ccccc2c1C", "inhibition": "-12.6%"}, {"compound": "O=C(Cn1cnc2c(cnn2-c2ccccc2)c1=O)NCc1ccccc1", "inhibition": "-38.8%"}, {"compound": "CNC(=O)c1ccc(NC(=O)c2cccc(C(F)(F)F)c2)cc1", "inhibition": "-8.58%"}, {"compound": "CCOc1ccccc1N1CCN(C(=O)COc2ccc3c(C)cc(=O)oc3c2)CC1", "inhibition": "24%"}, {"compound": "CCCc1nc2c(c(=O)c3ccccc3n2C)c(=O)n1-c1cc(C)cc(C)c1", "inhibition": "34.2%"}, {"compound": "CC(OC(=O)C1CC(=O)N(Cc2ccccc2)C1)C(=O)Nc1ccccc1[N+](=O)[O-]", "note": "(stereo unspecified)", "inhibition": "-2.86%"}, {"compound": "O=C(CSc1ccc(-c2ccc(Br)cc2)nn1)NCC1CCCO1", "note": "(stereo unspecified)", "inhibition": "-13.2%"}, {"compound": "CCN(CC)CCN(C(=O)c1ccc(N2C(=O)CCC2=O)cc1)c1nc2cc3c(cc2s1)OCO3", "inhibition": "40.8%"}, {"compound": "COc1ccc(S(=O)(=O)N2CCCCC2)cc1NC(=O)C1CC(=O)N(c2ccc3c(c2)OCCO3)C1", "note": "(stereo unspecified)", "inhibition": "-2.94%"}, {"compound": "Cc1cc(Nc2cc(N3CCN(C)CC3)nc(Sc3ccc(NC(=O)C4CC4)cc3)n2)n[nH]1", "inhibition": "26.9%"}, {"compound": "CSc1cccc(NC(=S)N(Cc2ccccc2)Cc2ccccn2)c1", "inhibition": "2.49%"}, {"compound": "CCN1CCN(CCNC(=O)c2ccc(/C=C3/Sc4ccccc4N(Cc4cccc(C)c4)C3=O)cc2)CC1", "inhibition": "59% (active)"}, {"compound": "OC(CNCC1CCCO1)Cn1c2ccc(Br)cc2c2cc(Br)ccc21", "note": "(stereo unspecified)", "inhibition": "55.2% (active)"}, {"compound": "O=C(Nc1ccccc1Cl)N1CCN(c2ccc3nncn3n2)CC1", "inhibition": "-2.95%"}, {"compound": "CCCn1nc(C(=O)NNC(=O)CSCC(=O)Nc2cc(C)on2)c2ccccc2c1=O", "inhibition": "-11.5%"}, {"compound": "CCc1ccc2c(c1)C1(NN=C(c3ccccc3)S1)C(=O)N2", "note": "(stereo unspecified)", "inhibition": "73% (active)"}, {"compound": "CCOc1ccc(N(C)Cc2cc(=O)oc3ccc(OC)cc23)cc1", "inhibition": "79.2% (active)"}, {"compound": "Cc1ccc(-c2csc(NC(=O)C3=COCCO3)n2)cc1C", "inhibition": "71.6% (active)"}, {"compound": "CCN1CCN(C(c2cccnc2)c2cc(Cl)c3cccnc3c2O)CC1", "note": "(stereo unspecified)", "inhibition": "57.7% (active)"}, {"compound": "COc1cccc(NC(=O)c2nn(C34CC5CC(CC(C5)C3)C4)cc2[N+](=O)[O-])c1", "inhibition": "16.7%"}, {"compound": "CCCCn1c(N)c(N(CC(C)C)C(=O)CSc2ccc([N+](=O)[O-])cc2)c(=O)[nH]c1=O", "inhibition": "6.23%"}, {"compound": "Cc1ccccc1NCC(=O)N/N=C\\c1ccc([N+](=O)[O-])s1", "inhibition": "64.6% (active)"}, {"compound": "Cc1nc(NC(=O)c2cccc(Cl)c2)sc1-c1csc(Nc2cccc(Cl)c2)n1", "inhibition": "-1.87%"}, {"compound": "CCCOc1ccc(C(=O)NCCc2ccccc2)cc1", "inhibition": "9.57%"}, {"compound": "COc1ccc(NC(=O)CN(C)C(=O)/C=C/c2cn(Cc3ccccc3)nc2-c2cccnc2)cc1", "inhibition": "4%"}, {"compound": "O=[N+]([O-])c1cc(S(=O)(=O)Nc2cccc(Cl)c2)ccc1N=Nc1c(O)[nH]c2ccccc12", "inhibition": "61.7% (active)"}, {"compound": "Clc1ccc(-c2cc(-c3ccccn3)on2)c(Cl)c1", "inhibition": "14.9%"}, {"compound": "COc1ccc(S(=O)(=O)N2CCOC23CCN(S(=O)(=O)c2ccc([N+](=O)[O-])cc2)CC3)cc1", "inhibition": "61.5% (active)"}, {"compound": "COc1ccc2sc(N(CCCN(C)C)C(=O)c3ccc(S(=O)(=O)N(C)C4CCCCC4)cc3)nc2c1", "inhibition": "61% (active)"}, {"compound": "Cc1csc(NC(=O)C2=COCCO2)n1", "inhibition": "-7.78%"}, {"compound": "Cc1ccc(S(=O)(=O)NCCN2CCOCC2)cc1C", "inhibition": "1.47%"}, {"compound": "Cc1ccc(-c2nn(-c3ccccc3)cc2/C=N/NC(=O)c2ccc3c(c2)OCO3)cc1", "inhibition": "28%"}, {"compound": "COc1c(C(=O)N2CCCC2)ccc2ccccc12", "inhibition": "-11.3%"}, {"compound": "OCC(O)CN(c1ccccc1)c1ccccc1", "note": "(stereo unspecified)", "inhibition": "-11.6%"}, {"compound": "CN1CCN(c2ccc(S(=O)(=O)N3CCOCC3)cc2NC(=O)CCc2ccccc2)CC1", "inhibition": "54.9% (active)"}, {"compound": "Cc1ccc(C(=O)NC(=S)NCc2cccnc2)cc1", "inhibition": "14.1%"}, {"compound": "Cc1ccc(NC(=O)c2c(NC(=O)CCC(=O)O)sc3c2CCCCC3)cc1", "inhibition": "-8.68%"}, {"compound": "CC1=NCCN1S(=O)(=O)c1cccc([N+](=O)[O-])c1", "inhibition": "7.48%"}, {"compound": "CCc1c(C)nc(SCC(=O)NC2CCCC2)[nH]c1=O", "inhibition": "-9.04%"}, {"compound": "O=C(COc1cccc2ccccc12)Nc1cc(S(=O)(=O)N2CCOCC2)ccc1N1CCOCC1", "inhibition": "2.7%"}, {"compound": "Cc1nc2nc(CSc3nc4ccccc4s3)cc(=O)n2[nH]1", "inhibition": "-6.18%"}, {"compound": "Cc1ccc(OCCNC(=O)CNC(=O)c2ccc(C)c(C)c2)cc1", "inhibition": "-2.75%"}, {"compound": "COc1ccc(NS(=O)(=O)c2cc(NC(=O)/C=C/c3cc(OC)c(OC)c(OC)c3)ccc2N2CCCCC2)cc1", "inhibition": "54.8% (active)"}, {"compound": "CN(c1ccccc1)S(=O)(=O)c1cccc(C(=O)NNC(=O)c2ccncc2)c1", "inhibition": "5.43%"}, {"compound": "O=C(NC1CCCCC1)C1CCC(CNS(=O)(=O)c2ccccc2)CC1", "note": "(stereo unspecified)", "inhibition": "-8.43%"}, {"compound": "O=C(Nc1cc2c3c(c1)C1CCCC1CN3CC1CCCC21)c1ccc([N+](=O)[O-])cc1", "note": "(stereo unspecified)", "inhibition": "82.1% (active)"}, {"compound": "C/C(=N\\NC(=O)Cc1ccc(Cl)cc1)c1ccccn1", "inhibition": "64.9% (active)"}, {"compound": "Cc1ccc(-c2nn(-c3ccccc3)cc2C(=O)NCCCN2CCCC2=O)cc1", "inhibition": "-2.8%"}, {"compound": "CN(C)CCCCCN(C)Cc1cc2ccccc2o1", "inhibition": "69.5% (active)"}, {"compound": "O=C(Nc1ccc(Sc2ccc(Br)cc2)cc1)c1ccco1", "inhibition": "-17.4%"}, {"compound": "CCOc1ccc(S(=O)(=O)Nc2ccc(C(=O)NCCCN3CCCC3=O)cc2)cc1", "inhibition": "3.32%"}, {"compound": "CCN(CC)CCn1c2c(c(SCC(=O)Nc3ccc(C(C)C)cc3)nc1=O)CCC2", "inhibition": "9.44%"}, {"compound": "O=[N+]([O-])c1ccc(NCCCN2CCOCC2)c(Cl)c1", "inhibition": "10.6%"}, {"compound": "Cc1cccc(Nc2nc(-c3ccccc3)cs2)n1", "inhibition": "18.7%"}, {"compound": "CC(C)c1nc(SCC(=O)NC(=O)NC(C)(C)C)n[nH]1", "inhibition": "-2.85%"}, {"compound": "COc1cc(/C=C2\\CCCc3c2nc2ccccc2c3C(=O)O)cc(Cl)c1O", "inhibition": "6.47%"}, {"compound": "O=C1c2ccccc2S(=O)(=O)c2cc(N3CCN(c4ccccn4)CC3)ccc21", "inhibition": "-2.13%"}, {"compound": "O=C(CCC(=O)c1cccs1)Nc1nc2ccccc2s1", "inhibition": "-3.43%"}, {"compound": "O=C(O)c1ccn(COc2ccc(Br)cc2)n1", "inhibition": "-13.4%"}, {"compound": "COc1cc(C(=O)N2CCN(C3CCC(C)CC3)CC2)cc(OC)c1OC", "note": "(stereo unspecified)", "inhibition": "25.8%"}, {"compound": "CCCCCC(=O)N1CCN(S(=O)(=O)c2ccc3c(c2)OCCCO3)CC1", "inhibition": "-5.19%"}, {"compound": "COc1ccc(CN2CCCC(CNC(=O)c3ccc(F)cc3)C2)cc1OC", "note": "(stereo unspecified)", "inhibition": "45.9%"}, {"compound": "Cc1ccc(OCCNC(=O)CCNS(=O)(=O)c2ccc(Br)cc2)cc1", "inhibition": "-1.12%"}, {"compound": "O=C(NCCCn1ccnc1)c1ccccc1F", "inhibition": "7.44%"}, {"compound": "CC(Nc1nc(N2CCCC2)nc2ccccc12)c1ccccc1", "note": "(stereo unspecified)", "inhibition": "58.1% (active)"}, {"compound": "COc1cc(CN2CCCC(C(=O)c3ccc(SC)cc3)C2)cc(Cl)c1O", "note": "(stereo unspecified)", "inhibition": "24.2%"}, {"compound": "O=S(=O)(ON(c1ccccc1)S(=O)(=O)c1ccccc1)c1ccccc1", "inhibition": "-3.86%"}, {"compound": "Cc1ccc(S(=O)(=O)N2CCCC2C(=O)OCc2nc3sc(C)c(C)c3c(=O)[nH]2)cc1", "note": "(stereo unspecified)", "inhibition": "-13%"}, {"compound": "O=C(Nc1ccc(OC(F)(F)F)cc1)c1ccc2c(c1)no[n+]2[O-]", "inhibition": "34.6%"}, {"compound": "Cc1ccccc1OCC(=O)NNC(=O)c1ccc(-n2cncn2)c([N+](=O)[O-])c1", "inhibition": "14.2%"}]}]}
